Laboratory results taken from ChEMBL document CHEMBL3856258, “Phosphonate-based irreversible inhibitors of human γ-glutamyl transpeptidase (GGT). GGsTop is a non-toxic and highly selective inhibitor with critical electrostatic interaction with an active-site residue Lys562 for enhanced inhibitory activity” (Bioorg Med Chem, 2016).
Calls of active or inactive are those of the source. The calls are words filed in the database; no cut-off is given here.

Key:
Homo sapiens = species: Homo sapiens; assay: Irreversible inhibition of human GGT using gamma-Glu-AMC as substrate assessed as association rate constant by […] analysis
Outline: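 The enzyme source was a commercial human GGT preparation carrying bovine serum albumin as stabilizer (GGT <1% of protein). Hydrolytic activity was followed with γ-Glu-AMC as substrate. Irreversible inactivation was expressed as kon, the second-order rate constant for the inhibitor–enzyme reaction.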

Escherichia coli K-12 = assay: Irreversible inhibition of Escherichia coli K-12 SH642 GGT using gamma-Glu-AMC as substrate assessed as association rate constant by […] analysis
Outline: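 GGT was purified from the periplasmic fraction of recombinant E. coli K-12 SH642. Hydrolytic activity was followed with γ-Glu-AMC as substrate. Irreversible inactivation was expressed as kon, the second-order rate constant for the inhibitor–enzyme reaction.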

[1] = Hydrolytic stability of the compound in D2O assessed as formation of monomethyl phosphonate and phenol at 23 degC up to 28 days by 31P NMR spectroscopy; assay type: physicochemical; conditions: 672 h
[2] = Hydrolytic stability of the compound in D2O assessed as formation of monomethyl phosphonate and phenol at 23 degC after 28 days by 31P NMR spectroscopy; assay type: physicochemical; conditions: 672 h
Salmonella typhimurium [3] = assay: Genotoxicity in Salmonella typhimurium TA100 assessed as number of revertant colonies per plate at 1 ug/plate after 20 mins in presence of S9 fraction by Ames test (reference value: 142); assay type: toxicity, organism-based; conditions: salmonella enterica subsp. enterica serovar typhimurium
Salmonella typhimurium [4] = assay: Genotoxicity in Salmonella typhimurium TA1535 assessed as number of revertant colonies per plate at 2 ug/plate after 20 mins in presence of S9 fraction by Ames test (reference value: 13); assay type: toxicity, organism-based; conditions: salmonella enterica subsp. enterica serovar typhimurium
Escherichia coli [5] = assay: Genotoxicity in Escherichia coli WP2uvrA assessed as number of revertant colonies per plate at 10 ug/plate after 20 mins in presence of S9 fraction by Ames test (reference value: 26); assay type: toxicity; conditions: s9, 20 min
Salmonella typhimurium [6] = assay: Genotoxicity in Salmonella typhimurium TA98 assessed as number of revertant colonies per plate at 0.5 ug/plate after 20 mins in presence of S9 fraction by Ames test (reference value: 26); assay type: toxicity, organism-based; conditions: salmonella enterica subsp. enterica serovar typhimurium
Salmonella typhimurium [7] = assay: Genotoxicity in Salmonella typhimurium TA1537 assessed as number of revertant colonies per plate at 2 ug/plate after 20 mins in presence of S9 fraction by Ames test (reference value: 15); assay type: toxicity, organism-based; conditions: salmonella enterica subsp. enterica serovar typhimurium
Salmonella typhimurium [8] = assay: Genotoxicity in Salmonella typhimurium TA1537 assessed as number of revertant colonies per plate at 80 ug/plate after 20 mins in absence of S9 fraction by Ames test (reference value: 9); assay type: toxicity, organism-based; conditions: salmonella enterica subsp. enterica serovar typhimurium
[9] = Cytotoxicity against CHL cells assessed as structural aberrations at 20 ug/ml preincubated for 6 hrs followed by 18 hrs incubation in fresh medium in presence of S9 fraction by Giemsa-staining-based microscopic analysis; assay type: toxicity, cell-based, Cricetulus griseus; conditions: chinese hamster
[10] = Cytotoxicity against CHL cells assessed as chromatid gap at 20 ug/ml preincubated for 6 hrs followed by 18 hrs incubation in fresh medium in presence of S9 fraction by Giemsa-staining-based microscopic analysis; assay type: toxicity, cell-based, Cricetulus griseus; conditions: chinese hamster
[11] = Cytotoxicity against CHL cells assessed as number of cells with numerical aberrations at 20 ug/ml preincubated for 6 hrs followed by 18 hrs incubation in fresh medium in presence of S9 fraction by Giemsa staining-based microscopic analysis relative to control; assay type: toxicity, cell-based, Cricetulus griseus; conditions: chinese hamster
Salmonella typhimurium [12] = assay: Genotoxicity in Salmonella typhimurium TA98 assessed as number of revertant colonies per plate at 1 ug/plate after 20 mins in absence of S9 fraction by Ames test (reference value: 21); assay type: toxicity, organism-based; conditions: salmonella enterica subsp. enterica serovar typhimurium
[13] = Cytotoxicity against CHL cells assessed as structural aberrations at 0.05 ug/ml preincubated for 6 hrs followed by 18 hrs incubation in fresh medium in absence of S9 fraction by Giemsa-staining-based microscopic analysis; assay type: toxicity, cell-based, Cricetulus griseus; conditions: chinese hamster
[14] = Cytotoxicity against CHL cells assessed as chromatid gap at 0.05 ug/ml preincubated for 6 hrs followed by 18 hrs incubation in fresh medium in absence of S9 fraction by Giemsa-staining-based microscopic analysis; assay type: toxicity, cell-based, Cricetulus griseus; conditions: chinese hamster
[15] = Cytotoxicity against CHL cells assessed as structural aberrations at 0.05 ug/ml after 24 hrs by Giemsa-staining-based microscopic analysis; assay type: toxicity, cell-based, Cricetulus griseus; conditions: chinese hamster
[16] = Cytotoxicity against CHL cells assessed as chromatid gap at 0.05 ug/ml after 24 hrs by Giemsa-staining-based microscopic analysis; assay type: toxicity, cell-based, Cricetulus griseus; conditions: chinese hamster
[17] = Cytotoxicity against CHL cells assessed as number of cells with numerical aberrations at 0.05 ug/ml preincubated for 6 hrs followed by 18 hrs incubation in fresh medium in absence of S9 fraction by Giemsa-staining-based microscopic analysis relative to control; assay type: toxicity, cell-based, Cricetulus griseus; conditions: chinese hamster
[18] = Cytotoxicity against CHL cells assessed as number of cells with numerical aberrations at 0.05 ug/ml after 24 hrs by Giemsa staining-based microscopic analysis relative to control; assay type: toxicity, cell-based, Cricetulus griseus; conditions: chinese hamster
Escherichia coli [19] = assay: Inhibition of glutaminase activity of Escherichia coli asparagine synthetase B at 0.1 mM using L-glutamine as substrate after 30 to 120 mins in presence of L-glutamate dehydrogenase and NAD+
Outline: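 Enzyme (60 µg) preincubated at 30 °C with inhibitor in 100 mM Tris-HCl pH 7.5, 8 mM MgCl2, 100 mM NaCl, 0.5 mM DTT. Aliquots taken at 30 and 120 min. Glutaminase reaction: 100 mM EPPS pH 8, 20 mM L-Gln, 37 °C for 10 min, then TCA quench. Glutamate read as NADH via glutamate dehydrogenase in glycine–hydrazine pH 9 with ADP and NAD+.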

| Structure (SMILES) | K (Homo sapiens) [M⁻¹ s⁻¹] | K (Escherichia coli K-12) [M⁻¹ s⁻¹] | further results |
| --- | --- | --- | --- |
| COP(=O)(CCC(N)C(=O)O)Oc1cccc(C(=O)O)c1 (mixture of isomers) | 1.6 | 450 |  |
| CCOC(=O)Cc1cccc(OP(=O)(CCC(N)C(=O)O)OC)c1 (mixture of isomers) | 1.2 | 120 |  |
| COP(=O)(CCC(N)C(=O)O)Oc1ccccc1 (stereo not drawn) | 0.4 | 120 |  |
| COP(=O)(CCC(N)C(=O)O)Oc1cccc(CCC(=O)O)c1 (mixture of isomers) | 7.7 | 71 |  |
| NC(CCP(=O)(Oc1ccccc1)Oc1cccc(CC(=O)O)c1)C(=O)O (mixture of isomers) | 40 |  |  |
| COP(=O)(CCC(N)C(=O)O)Oc1ccc(CC(=O)O)cc1 (stereo not drawn) | 0.33 | 210 | Stability [1]: Stable |
| COP(=O)(CCC(N)C(=O)O)Oc1cccc([N+](=O)[O-])c1 (mixture of isomers) | 49 | 5100 | Stability [2]: Unstable |
| COP(=O)(CCC(N)C(=O)O)Oc1ccc(C(=O)O)cc1 (mixture of isomers) | 5.2 | 3200 |  |
| COP(=O)(CCC(N)C(=O)O)Oc1cccc(CC(N)=O)c1 (mixture of isomers) | 1.9 | 400 |  |
| Nc1ccc2cc3ccccc3cc2c1 [2-AMINOANTHRACENE] |  |  | Activity (Salmonella typhimurium [3]): 694; Activity (Salmonella typhimurium [4]): 299; Activity (Escherichia coli [5]): 495; Activity (Salmonella typhimurium [6]): 421; Activity (Salmonella typhimurium [7]): 154 |
| NC(CCP(=O)(Oc1ccccc1)Oc1ccccc1)C(=O)O (racemic) | 0.41 | 27.8 |  |
| Nc1c2ccccc2nc2ccccc12 [AMINACRINE] |  |  | Activity (Salmonella typhimurium [8]): 320 |
| c1ccc2c(c1)cc1ccc3cccc4ccc2c1c34 [BENZO[DEF]CHRYSENE] |  |  | Activity [9]: 46%; Activity [10]: 6%; Activity [11]: 1% |
| O=[N+]([O-])c1ccc2c(c1)Cc1ccccc1-2 [2-NITROFLUORENE] |  |  | Activity (Salmonella typhimurium [12]): 442 |
| CO[C@@]12[C@H](COC(N)=O)C3=C(C(=O)C(C)=C(N)C3=O)N1C[C@@H]1N[C@@H]12 [MITOMYCIN] |  |  | Activity [13]: 40%; Activity [14]: 3%; Activity [15]: 40%; Activity [16]: 0%; Activity [17]: 2%; Activity [18]: 0% |
| N[C@H](C(=O)O)[C@@H]1CC(Cl)=NO1 |  |  | inhibition (Escherichia coli [19]): Active |
